Data: ChEMBL document CHEMBL3045605, “Synthesis and anticancer evaluation of novel 3,5-diaryl-thiazolo[4,5-d]pyrimidin-2-one derivatives” (2013)

Key:
Format in all cases: functional
[1] = system: HCT-116; test: Anticancer activity against Homo sapiens (human) HCT116 cells assessed as cell growth at 10 uM by SRB assay; conditions: read-out: Activity
Summary of the method: (§1)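 NCI 60-cell human tumour panel (nine cancer types) screened at one concentration, 10−5 M. Cell growth estimated by sulforhodamine B protein staining and reported as percent growth of treated cells relative to untreated controls.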

[2] = system: SR; test: Anticancer activity against Homo sapiens (human) SR cells assessed as cell growth at 10 uM by SRB assay; conditions: read-out: Activity
Summary of the method: (§2)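 NCI 60-cell human tumour panel (leukemia, melanoma, lung, colon, CNS, breast, ovarian, prostate, renal lines) given a single 10−5 M dose. Growth is expressed as percent growth of treated cells relative to untreated controls, with cell growth/viability estimated by sulforhodamine B protein staining.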

[3] = system: K562; test: Anticancer activity against Homo sapiens (human) K562 cells assessed as cell growth at 10 uM by SRB assay; conditions: read-out: Activity; summary of the method: as §1
[4] = system: CAKI-1; test: Anticancer activity against Homo sapiens (human) CAKI-1 cells assessed as cell growth at 10 uM by SRB assay; conditions: read-out: Activity; summary of the method: as §1
[5] = system: COLO 205; test: Anticancer activity against Homo sapiens (human) COLO205 cells by SRB assay
Summary of the method: (§3)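 NCI 60-line panel, five tenfold dilutions from 10−4 to 10−8 M, growth read by sulforhodamine B staining against untreated controls. From the dose–response per line: GI50 (molar concentration giving half growth inhibition), TGI (molar concentration giving total growth inhibition, cytostatic) and LC50 (molar concentration killing 50% of initial cells, cytotoxic).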

[6] = system: NCI-H460; test: Anticancer activity against Homo sapiens (human) NCI-H460 cells by SRB assay
Summary of the method: (§4)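 Five-dose NCI 60-cell-line panel testing at tenfold dilutions from 10−4 to 10−8 M, with growth read by sulforhodamine B protein staining. For each cell line: GI50 is the molar concentration giving half growth inhibition; TGI is total growth inhibition (cytostatic); LC50 is the molar concentration killing 50% of the initial cells (cytotoxic).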

[7] = system: NCI-H522; test: Anticancer activity against Homo sapiens (human) NCI-H522 cells by SRB assay; summary of the method: as §4
[8] = Anticancer activity against Homo sapiens (human) NCI-322M cells by SRB assay; summary of the method: as §4
[9] = system: HOP-92; test: Anticancer activity against Homo sapiens (human) HOP92 cells by SRB assay; summary of the method: as §3
[10] = system: NCI-H23; test: Anticancer activity against Homo sapiens (human) NCI-H23 cells by SRB assay; summary of the method: as §4
[11] = system: HOP-62; test: Anticancer activity against Homo sapiens (human) HOP62 cells by SRB assay; summary of the method: as §3
[12] = system: A549; test: Anticancer activity against Homo sapiens (human) A549/ATCC cells by SRB assay; summary of the method: as §3
[13] = system: EKVX; test: Anticancer activity against Homo sapiens (human) EKVX cells by SRB assay; summary of the method: as §3
[14] = system: SR; test: Anticancer activity against Homo sapiens (human) SR cells by SRB assay
Summary of the method: (§5)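 NCI five-dose follow-up on the 60-line human tumour panel at tenfold dilutions from 10−4 to 10−8 M, with growth read by sulforhodamine B protein assay against untreated controls. For each cell line, GI50 (half growth inhibition), TGI (total growth inhibition) and LC50 (50% death of initial cells) are calculated as molar concentrations.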

[15] = Anticancer activity against Homo sapiens (human) RPMI8266 cells by SRB assay; summary of the method: as §4
[16] = system: K562; test: Anticancer activity against Homo sapiens (human) K562 cells by SRB assay; summary of the method: as §3
[17] = system: CCRF-CEM; test: Anticancer activity against Homo sapiens (human) CCRF-CEM cells by SRB assay; summary of the method: as §3
[18] = system: ACHN; test: Anticancer activity against Homo sapiens (human) ACHN cells by SRB assay; summary of the method: as §3
[19] = system: 786-0; test: Anticancer activity against Homo sapiens (human) 786-0 cells by SRB assay; summary of the method: as §3
[20] = system: NCI/ADR-RES; test: Anticancer activity against Homo sapiens (human) NCI/ADR-RES cells by SRB assay; summary of the method: as §4
[21] = system: SK-OV-3; test: Anticancer activity against Homo sapiens (human) SKOV3 cells by SRB assay; summary of the method: as §4
[22] = system: OVCAR-8; test: Anticancer activity against Homo sapiens (human) OVCAR8 cells by SRB assay; summary of the method: as §4
[23] = system: OVCAR-5; test: Anticancer activity against Homo sapiens (human) OVCAR5 cells by SRB assay; summary of the method: as §4
[24] = system: OVCAR-4; test: Anticancer activity against Homo sapiens (human) OVCAR4 cells by SRB assay; summary of the method: as §4
[25] = system: OVCAR-3; test: Anticancer activity against Homo sapiens (human) OVCAR3 cells by SRB assay; summary of the method: as §4
[26] = system: IGROV-1; test: Anticancer activity against Homo sapiens (human) IGROV1 cells by SRB assay; summary of the method: as §3
[27] = system: UACC-62; test: Anticancer activity against Homo sapiens (human) UACC62 cells by SRB assay; summary of the method: as §5
[28] = system: SK-MEL-5; test: Anticancer activity against Homo sapiens (human) SK-MEL-5 cells by SRB assay; summary of the method: as §4
[29] = system: UACC-257; test: Anticancer activity against Homo sapiens (human) UACC257 cells by SRB assay; summary of the method: as §5
[30] = system: SK-MEL-28; test: Anticancer activity against Homo sapiens (human) SK-MEL-28 cells by SRB assay; summary of the method: as §4
[31] = system: SK-MEL-2; test: Anticancer activity against Homo sapiens (human) SK-MEL-2 cells by SRB assay; summary of the method: as §4
[32] = system: MDA-MB-435; test: Anticancer activity against Homo sapiens (human) MDA-MB-435 cells by SRB assay; summary of the method: as §4
[33] = system: M14; test: Anticancer activity against Homo sapiens (human) M14 cells by SRB assay; summary of the method: as §3
[34] = system: Malme-3M; test: Anticancer activity against Homo sapiens (human) MALME-3M cells by SRB assay; summary of the method: as §3
[35] = system: SNB-75; test: Anticancer activity against Homo sapiens (human) SNB75 cells by SRB assay; summary of the method: as §4
[36] = system: U-251; test: Anticancer activity against Homo sapiens (human) U251 cells by SRB assay; summary of the method: as §5
[37] = system: SNB-19; test: Anticancer activity against Homo sapiens (human) SNB19 cells by SRB assay; summary of the method: as §4
[38] = system: SF-539; test: Anticancer activity against Homo sapiens (human) SF539 cells by SRB assay; summary of the method: as §4
[39] = system: SF-295; test: Anticancer activity against Homo sapiens (human) SF295 cells by SRB assay; summary of the method: as §4
[40] = system: SF-268; test: Anticancer activity against Homo sapiens (human) SF268 cells by SRB assay; summary of the method: as §4
[41] = system: KM12; test: Anticancer activity against Homo sapiens (human) KM12 cells by SRB assay; summary of the method: as §3
[42] = system: SW-620; test: Anticancer activity against Homo sapiens (human) SW620 cells by SRB assay; summary of the method: as §5
[43] = system: HT-29; test: Anticancer activity against Homo sapiens (human) HT-29 cells by SRB assay; summary of the method: as §3
[44] = system: HCT-15; test: Anticancer activity against Homo sapiens (human) HCT15 cells by SRB assay; summary of the method: as §3
[45] = system: HCT-116; test: Anticancer activity against Homo sapiens (human) HCT116 cells by SRB assay; summary of the method: as §3
[46] = system: T47D; test: Anticancer activity against Homo sapiens (human) T47D cells by SRB assay; summary of the method: as §5
[47] = system: BT-549; test: Anticancer activity against Homo sapiens (human) BT549 cells by SRB assay; summary of the method: as §3
[48] = system: Hs-578T; test: Anticancer activity against Homo sapiens (human) Hs 578T cells by SRB assay; summary of the method: as §3
[49] = system: MCF7; test: Anticancer activity against Homo sapiens (human) MCF7 cells by SRB assay; summary of the method: as §3
[50] = system: DU-145; test: Anticancer activity against Homo sapiens (human) DU145 cells by SRB assay; summary of the method: as §3
[51] = system: RXF 393; test: Anticancer activity against Homo sapiens (human) RXF393 cells by SRB assay; summary of the method: as §4
[52] = system: PC-3; test: Anticancer activity against Homo sapiens (human) PC3 cells by SRB assay; summary of the method: as §4
[53] = system: UO-31; test: Anticancer activity against Homo sapiens (human) UO31 cells by SRB assay; summary of the method: as §5
[54] = system: SN12C; test: Anticancer activity against Homo sapiens (human) SN12C cells by SRB assay; summary of the method: as §4
[55] = system: TK-10; test: Anticancer activity against Homo sapiens (human) TK10 cells by SRB assay; summary of the method: as §5
[56] = system: CAKI-1; test: Anticancer activity against Homo sapiens (human) CAKI-1 cells by SRB assay; summary of the method: as §3
[57] = system: A498; test: Anticancer activity against Homo sapiens (human) A498 cells by SRB assay; summary of the method: as §3
[58] = system: NCI-H522; test: Anticancer activity against Homo sapiens (human) NCI-H522 cells assessed as cell growth at 10 uM by SRB assay; conditions: read-out: Activity
Summary of the method: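 Single-dose screen in the NCI 60-human-tumour-cell-line panel (nine cancer types) at 10−5 M. Cell growth was estimated by sulforhodamine B protein staining and reported as percent growth of treated cells relative to untreated controls.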

[59] = system: CCRF-CEM; test: Anticancer activity against Homo sapiens (human) CCRF-CEM cells assessed as cell growth at 10 uM by SRB assay; conditions: read-out: Activity; summary of the method: as §1
[60] = system: LOX IMVI; test: Anticancer activity against Homo sapiens (human) LOXIMVI cells assessed as cell growth at 10 uM by SRB assay; conditions: read-out: Activity; summary of the method: as §1
[61] = system: SW-620; test: Anticancer activity against Homo sapiens (human) SW620 cells assessed as cell growth at 10 uM by SRB assay; conditions: read-out: Activity; summary of the method: as §2

O=c1sc2c(Cl)nc(-c3ccc(F)cc3)nc2n1-c1ccccc1
growth at 10 µM [1]: 40.5% | growth at 10 µM [2]: 28.6% | growth at 10 µM [3]: 35.8% | growth at 10 µM [4]: 41.8%

Nc1nc2[nH]cnc2c(=S)[nH]1 [THIOGUANINE]
GI50 [5]: 2510 nM | GI50 [6]: 1000 nM | GI50 [7]: 2000 nM | GI50 [8]: 25.1 µM | GI50 [9]: 1580 nM | GI50 [10]: 3.16 µM | GI50 [11]: 794 nM | GI50 [12]: 5.01 µM | GI50 [13]: 3.98 µM | GI50 [14]: 631 nM | GI50 [15]: 1260 nM | GI50 [16]: 100 µM | GI50 [17]: 316 nM | GI50 [18]: 3.98 µM | GI50 [19]: 1580 nM | GI50 [20]: 398 nM | GI50 [21]: 501 nM | GI50 [22]: 398 nM | GI50 [23]: 501 nM | GI50 [24]: 5.01 µM | GI50 [25]: 1580 nM | GI50 [26]: 6.31 µM | GI50 [27]: 398 nM | GI50 [28]: 2510 nM | GI50 [29]: 6.31 µM | GI50 [30]: 6.31 µM | GI50 [31]: 1580 nM | GI50 [32]: 501 nM | GI50 [33]: 631 nM | GI50 [34]: 3.16 µM | GI50 [35]: 1000 nM | GI50 [36]: 10 µM | GI50 [37]: 79.4 µM | GI50 [38]: 631 nM | GI50 [39]: 1260 nM | GI50 [40]: 1260 nM | GI50 [41]: 3.16 µM | GI50 [42]: 3.98 µM | GI50 [43]: 1260 nM | GI50 [44]: 2510 nM | GI50 [45]: 631 nM | GI50 [46]: 10 µM | GI50 [47]: 1260 nM | GI50 [48]: 6.31 µM | GI50 [49]: 501 nM | GI50 [50]: 501 nM | GI50 [51]: 501 nM | GI50 [52]: 3.16 µM | GI50 [53]: 794 nM | GI50 [54]: 7.94 µM | GI50 [55]: 501 nM | GI50 [56]: 316 nM | GI50 [57]: 25.1 µM

O=c1[nH]c(-c2ccccc2)nc2c1sc(=O)n2-c1ccccc1
growth at 10 µM [4]: 26.8%

O=c1sc2c(Cl)nc(-c3ccc(Cl)cc3)nc2n1-c1ccccc1
growth at 10 µM [1]: 29.3% | growth at 10 µM [58]: 5.19% | growth at 10 µM [2]: 21.5% | growth at 10 µM [3]: 34.6% | growth at 10 µM [59]: 33.6% | growth at 10 µM [60]: 24.4% | growth at 10 µM [61]: 47.6%
